Experimental data reported in ChEMBL document CHEMBL4732185, “Synthesis, biological evaluation and structure-activity relationship of novel dichloroacetophenones targeting pyruvate dehydrogenase kinases with potent anticancer activity” (Eur J Med Chem, 2021).
One block for each molecule: values may come before it. Active and inactive are the calls of the source. No cut-off for these calls is given here.

How the values were obtained:
[1] = test system: A-375; assay: Inhibition of PDK in human A375 cells assessed as reduction in phosphorylation of PDC E1alpha at ser293 residues at 5 uM after 24 hrs by Western blot analysis; format: cell-based
Summary of the method: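 A375 cells in 6-well plates, treated 24 h. Lysed 15 min and spun 12000 rpm at 4 °C for 15 min. Protein equalized by BCA and denatured in SDS buffer at 100 °C for 8 min. Run on SDS-PAGE, transferred to nitrocellulose, blocked in 5% milk 2 h, primary antibody overnight, HRP anti-rabbit IgG 2 h, ECL detection.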

[2] = test system: L02; assay: Cytotoxicity against human L02 cells assessed as reduction in cell viability after 72 hrs by MTT assay; format: cell-based; conditions: Homo sapiens, L02, 72 h; read-out: IC50
Summary of the method: (§1)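 MTT viability assay. Cancer lines seeded at 3000–6000 cells/well and L02 at 7000 cells/well, cultured overnight, then exposed to a full dose range for 72 h. MTT (0.5 mg/mL) added for 4 h, supernatant removed, formazan dissolved in DMSO, absorbance read at 570 nm. IC50 taken as the mean of three independent experiments. Cells grown in DMEM + 10% FBS, 37 °C, 5% CO2.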

[3] = test system: MCF7; assay: Antiproliferative activity against human MCF7 cells assessed as growth inhibition at 1 uM after 72 hrs by MTT assay relative to control; format: functional
Summary of the method: (§2)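 Single-concentration MTT screen on MCF-7 and A549 cells grown in DMEM + 10% FBS. Cells at 3000–6000/well, cultured overnight, then given compound in buffer with 1% DMSO for 72 h. MTT (0.5 mg/mL) added for 4 h, formazan dissolved in DMSO, A570 read. Percent inhibition reported as the average ± S.D. of three independent measurements.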

[4] = test system: A-375; assay: Induction of cell cycle arrest in human A375 cells assessed as accumulation at G2 phase at 5 uM after 24 hrs by propidium iodide staining based flow cytometric analysis (reference value: 10.02%); format: functional
[5] = test system: MCF7; assay: Antiproliferative activity against human MCF7 cells assessed as growth inhibition after 72 hrs by MTT assay; format: functional, cell-based; conditions: Homo sapiens, MCF7, 72 h; read-out: IC50; summary of the method: as §1
[6] = test system: A-375; assay: Antiproliferative activity against human A375 cells assessed as growth inhibition after 72 hrs by MTT assay; format: functional, cell-based; conditions: Homo sapiens, A-375, 72 h; read-out: IC50; summary of the method: as §1
[7] = test system: A-375; assay: Induction of apoptosis in human A375 cells assessed as necrotic cells at 5 uM after 12 hrs by annexinV-FITC/propidium iodide staining based flow cytometric analysis (reference value: 0.56%); format: functional
[8] = test system: A-375; assay: Induction of apoptosis in human A375 cells assessed as necrotic cells at 5 uM after 36 hrs by annexinV-FITC/propidium iodide staining based flow cytometric analysis (reference value: 1.63%); format: functional
[9] = test system: A-375; assay: Induction of cell cycle arrest in human A375 cells assessed as accumulation at S phase at 5 uM after 24 hrs by propidium iodide staining based flow cytometric analysis (reference value: 37.33%); format: functional
[10] = test system: A-375; assay: Induction of apoptosis in human A375 cells assessed as late apoptotic cells at 5 uM after 24 hrs by annexinV-FITC/propidium iodide staining based flow cytometric analysis (reference value: 0.63%); format: functional
[11] = test system: PC-3; assay: Antiproliferative activity against human PC3 cells assessed as growth inhibition after 72 hrs by MTT assay; format: functional, cell-based; conditions: Homo sapiens, PC-3, 72 h; read-out: IC50; summary of the method: as §1
[12] = species: Homo sapiens; assay: Inhibition of PDK (unknown origin) using RYHGHSMSDP as substrate at 1 uM after 30 mins by Kinase-Glo luminescent assay
[13] = test system: HCT-116; assay: Antiproliferative activity against human HCT-116 cells assessed as growth inhibition after 72 hrs by MTT assay; format: functional, cell-based; conditions: Homo sapiens, HCT-116, 72 h; read-out: IC50; summary of the method: as §1
[14] = test system: A-375; assay: Induction of apoptosis in human A375 cells assessed as early apoptotic cells at 5 uM after 36 hrs by annexinV-FITC/propidium iodide staining based flow cytometric analysis (reference value: 3.2%); format: functional
[15] = test system: MCF7; assay: Antiproliferative activity against human MCF7 cells assessed as growth inhibition at 10 uM after 72 hrs by MTT assay relative to control; format: functional; conditions: read-out: GI; summary of the method: as §2
[16] = test system: A-375; assay: Induction of apoptosis in human A375 cells assessed as early apoptotic cells at 5 uM after 24 hrs by annexinV-FITC/propidium iodide staining based flow cytometric analysis (reference value: 0.87%); format: functional
[17] = test system: A549; assay: Antiproliferative activity against human A549 cells assessed as growth inhibition after 72 hrs by MTT assay; format: functional, cell-based; conditions: Homo sapiens, A549, 72 h; read-out: IC50; summary of the method: as §1
[18] = test system: A-375; assay: Induction of apoptosis in human A375 cells assessed as necrotic cells at 5 uM after 24 hrs by annexinV-FITC/propidium iodide staining based flow cytometric analysis (reference value: 0.56%); format: functional
[19] = test system: A-375; assay: Induction of apoptosis in human A375 cells assessed as early apoptotic cells at 5 uM after 12 hrs by annexinV-FITC/propidium iodide staining based flow cytometric analysis (reference value: 0.87%); format: functional
[20] = test system: A-375; assay: Induction of apoptosis in human A375 cells assessed as late apoptotic cells at 5 uM after 36 hrs by annexinV-FITC/propidium iodide staining based flow cytometric analysis (reference value: 1.02%); format: functional
[21] = test system: A-375; assay: Induction of apoptosis in human A375 cells assessed as late apoptotic cells at 5 uM after 12 hrs by annexinV-FITC/propidium iodide staining based flow cytometric analysis (reference value: 0.63%); format: functional
[22] = test system: SH-SY5Y; assay: Antiproliferative activity against human SHSY-5Y cells assessed as growth inhibition after 72 hrs by MTT assay; format: functional, cell-based; conditions: Homo sapiens, SH-SY5Y, 72 h; read-out: IC50; summary of the method: as §1
[23] = test system: A549; assay: Antiproliferative activity against human A549 cells assessed as growth inhibition at 1 uM after 72 hrs by MTT assay relative to control; format: functional; summary of the method: as §2
[24] = Inhibition of PDK (unknown origin) using RYHGHSMSDP as substrate after 30 mins by Kinase-Glo luminescent assay; set-up: species or system Homo sapiens
[25] = test system: A549; assay: Antiproliferative activity against human A549 cells assessed as growth inhibition at 10 uM after 72 hrs by MTT assay relative to control; format: functional; conditions: read-out: GI; summary of the method: as §2
[26] = test system: A-375; assay: Induction of apoptosis in human A375 cells assessed as viable cells at 5 uM after 24 hrs by annexinV-FITC/propidium iodide staining based flow cytometric analysis (Rvb= 97.94%); format: functional; conditions: read-out: Activity
[27] = test system: A-375; assay: Induction of apoptosis in human A375 cells assessed as viable cells at 5 uM after 36 hrs by annexinV-FITC/propidium iodide staining based flow cytometric analysis (reference value: 94.15%); format: functional; conditions: read-out: Activity
[28] = test system: A-375; assay: Induction of apoptosis in human A375 cells assessed as viable cells at 5 uM after 12 hrs by annexinV-FITC/propidium iodide staining based flow cytometric analysis (reference value: 97.94%); format: functional; conditions: read-out: Activity
[29] = test system: A-375; assay: Induction of cell cycle arrest in human A375 cells assessed as accumulation at G1 phase at 5 uM after 24 hrs by propidium iodide staining based flow cytometric analysis (reference value: 52.65%); format: functional
[30] = test system: A549; assay: Antiproliferative activity against human A549 cells assessed as reduction in cell viability after 24 hrs by MTT assay; format: functional, cell-based; conditions: A549, 24 h
[31] = species: Homo sapiens; assay: Inhibition of PDK (unknown origin) using RYHGHSMSDP as substrate at 80 uM after 30 mins by Kinase-Glo luminescent assay

IC50 [5]: 7.8 µM | IC50 [6]: 4.9 µM | IC50 [11]: 8.7 µM | inhibition [12]: 72.4% | IC50 [13]: 6.2 µM | IC50 [17]: 3.5 µM | IC50 [22]: 5.6 µM | EC50 [24]: 0.33 µM
SMILES: CC(C)Oc1ccc(C(=O)C(Cl)Cl)cc1[N+](=O)[O-]
inhibition [1]: Active | IC50 [2]: 16.9 µM | growth inhibition (GI) [3]: inactive | Activity [4]: 11.01% | Activity [7]: 3.77% | Activity [8]: 2.31% | Activity [9]: 30.65% | Activity [10]: 6.83% | Activity [14]: 6.6% | inhibition of growth at 10 µM [15]: 73.4% | Activity [16]: 4.71% | Activity [18]: 4.29% | Activity [19]: 2.43% | Activity [20]: 18.83% | Activity [21]: 2.66% | inhibition of growth at 1 µM ([23]; read-out: GI): 18.7% | inhibition of growth at 10 µM [25]: 98.2% | viability at 5 µM [26]: 84.2% | viability at 5 µM [27]: 68.9% | viability at 5 µM [28]: 91.1% | Activity [29]: 58.34%

SMILES: O=C(c1ccccc1)C(Cl)Cl
IC50 [2]: 19.7 µM | growth inhibition (GI) [3]: inactive | IC50 [5]: 21.4 µM | IC50 [6]: 16.9 µM | IC50 [11]: 23.1 µM | IC50 [13]: 12.9 µM | inhibition of growth at 10 µM [15]: 42.2% | IC50 [17]: 18.7 µM | IC50 [22]: 17.7 µM | growth inhibition (GI) [23]: inactive | EC50 [24]: > 80 µM | inhibition of growth at 10 µM [25]: 55.2% | IC50 [30]: 15.9 µM | inhibition [31]: 36.6%
